Experimental data taken from paper PMC4064470 (Journal of medicinal chemistry, 2013).

Key:
recombinant human VAP-1 = target: T1, recombinant human VAP-1 (Homo sapiens, UniProt Q16853); assay: In vitro inhibition of recombinant human VAP-1 activity; type: biochemical; details: control compound
T1 sequence (Q16853 1-763): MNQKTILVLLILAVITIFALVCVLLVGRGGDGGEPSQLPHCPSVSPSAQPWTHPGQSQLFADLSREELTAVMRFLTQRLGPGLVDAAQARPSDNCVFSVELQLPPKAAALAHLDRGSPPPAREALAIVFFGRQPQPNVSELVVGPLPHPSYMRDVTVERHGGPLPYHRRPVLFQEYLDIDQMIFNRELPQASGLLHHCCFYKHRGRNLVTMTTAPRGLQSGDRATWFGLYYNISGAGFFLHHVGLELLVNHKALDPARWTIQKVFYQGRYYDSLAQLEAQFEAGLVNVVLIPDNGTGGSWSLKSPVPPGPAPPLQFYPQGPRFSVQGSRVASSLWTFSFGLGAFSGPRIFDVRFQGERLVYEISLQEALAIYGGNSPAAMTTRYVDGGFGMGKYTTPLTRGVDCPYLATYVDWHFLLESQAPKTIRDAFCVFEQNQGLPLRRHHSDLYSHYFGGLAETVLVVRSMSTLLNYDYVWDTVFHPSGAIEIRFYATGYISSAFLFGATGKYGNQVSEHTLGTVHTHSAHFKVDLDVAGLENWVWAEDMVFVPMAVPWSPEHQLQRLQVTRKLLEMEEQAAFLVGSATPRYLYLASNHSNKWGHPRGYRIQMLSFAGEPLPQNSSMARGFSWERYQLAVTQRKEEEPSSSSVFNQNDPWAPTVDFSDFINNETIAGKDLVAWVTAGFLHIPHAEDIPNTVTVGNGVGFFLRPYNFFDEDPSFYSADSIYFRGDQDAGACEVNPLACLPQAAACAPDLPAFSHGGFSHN
Procedure, shortened: (§1)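 Enzyme source was lysate of CHO cells stably transfected with VAP-1 (native CHO has negligible activity), dosed to give 0.6 A490/h. Test compound (1 nM–50 μM) was preincubated 30 min at 37 °C with 0.2 M potassium phosphate pH 7.6, 1 mM 2,4-dichlorophenol, 500 μM 4-aminoantipyrine and 4 U/ml HRP. Then 1 mM benzylamine (final) was added for 1 h at 37 °C and A490 read. Percent inhibition was background-corrected and IC50 fitted, from two to six experiments.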

recombinant mouse VAP-1 = target: T2, recombinant mouse VAP-1 (Mus musculus, UniProt O70423); assay: In vitro inhibition of recombinant mouse VAP-1 activity; type: biochemical; details: control compound; mouse VAP-1 in Figure 1
T2 sequence (O70423 1-765): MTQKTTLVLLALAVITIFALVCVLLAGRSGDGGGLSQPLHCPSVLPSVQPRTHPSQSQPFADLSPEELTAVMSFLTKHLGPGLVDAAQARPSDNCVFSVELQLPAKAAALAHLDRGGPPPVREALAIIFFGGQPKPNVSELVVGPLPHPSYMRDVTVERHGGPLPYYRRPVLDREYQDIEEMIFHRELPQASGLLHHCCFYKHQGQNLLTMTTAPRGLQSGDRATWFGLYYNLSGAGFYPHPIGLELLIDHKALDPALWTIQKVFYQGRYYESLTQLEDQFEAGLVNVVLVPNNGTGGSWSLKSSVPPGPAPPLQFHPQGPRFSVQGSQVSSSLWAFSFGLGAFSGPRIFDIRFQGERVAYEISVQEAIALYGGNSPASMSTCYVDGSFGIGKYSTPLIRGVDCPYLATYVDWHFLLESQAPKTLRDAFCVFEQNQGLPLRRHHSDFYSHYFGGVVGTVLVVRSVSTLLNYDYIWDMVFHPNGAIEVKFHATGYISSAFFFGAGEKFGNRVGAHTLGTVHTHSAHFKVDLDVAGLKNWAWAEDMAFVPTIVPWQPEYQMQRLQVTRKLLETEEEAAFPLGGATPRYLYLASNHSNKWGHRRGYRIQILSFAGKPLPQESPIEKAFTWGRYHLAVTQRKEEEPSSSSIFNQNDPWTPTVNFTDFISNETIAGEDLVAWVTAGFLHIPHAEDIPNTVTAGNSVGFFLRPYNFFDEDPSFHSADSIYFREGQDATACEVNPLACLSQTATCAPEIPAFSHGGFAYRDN
Procedure, shortened: as §1

inhibition of human VAP-1 (in words) (recombinant human VAP-1): inhibits
inhibition of rodent VAP-1 (in words) (recombinant mouse VAP-1): inhibits
SMILES: CN(N)[C@H](c1ccccc1)[C@@H](O)c1ccccc1.O=C(O)C(O)C(O)C(=O)O [Compound 11d, (1S,2R)-2-(1-methylhydrazino)-1,2-diphenylethanol (S,S)-tartrate salt]
